Test [1] deals with spinal cord transient firing neurons. Particulars: cited from earlier work.
The next test has as its system Y1 receptors. The conditions noted are these: intrathecal; rodent models of chronic pain; cited from earlier work.
The test system of test [2] is inhibitory DREADD hM4DGi in spinal Y1-INs. Nature of the test: chemogenetic inhibition of Y1-INs: cold. The format is in vivo, mouse. The conditions noted are these: CNO 3 mg/kg i.p., n = 7 mice/group. The method in brief:
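Npy1rCre mice were given intraspinal AAV8-hSyn-DIO-hM4DGi into the left lumbar (L3–L4) DH, which expresses Gi-DREADD in Y1-INs. CNO 3 mg/kg i.p. was dosed pre- or post-SNI. Cold sensitivity was scored as the withdrawal response to a 10 μL acetone droplet on the lateral hindpaw. Analysis used two-way ANOVA and Holm-Sidak post hoc tests; data are means ± SEM.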

Test [3] deals with excitatory DREADD hM3DGq in spinal Y1-INs. Nature of the test: chemogenetic activation of Y1-INs: open field testing. The format is in vivo, mouse. Particulars: CNO 3 mg/kg, 60 min, n = 6 mice/group. The gist of the method:
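Uninjured Npy1rCre mice carried left lumbar dorsal-horn Cre-dependent hM3DGq or mCherry virus. Immediately after CNO (3 mg/kg, i.p.), mice were placed in a novel open field for 60 min. […] Averaged activity shown as heat maps. Student's unpaired two-tailed t test.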

In test [4] the test system is inhibitory DREADD hM4DGi in spinal Y1-INs. Nature of the test: chemogenetic inhibition of Y1-INs: mechanical withdrawal threshold. Particulars: CNO 3 mg/kg i.p., n = 7 mice/group. The format is in vivo, mouse. The gist of the method:
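Adult Npy1rCre mice received intraspinal Cre-dependent AAV8-hSyn-DIO-hM4DGi (mCherry-tagged) into the left lumbar DH at L3–L4. CNO (3 mg/kg, i.p.) was given either before or after SNI. Calibrated von Frey filaments were applied to the lateral hindpaw to measure withdrawal thresholds. Statistics used two-way ANOVA with Holm-Sidak post hoc tests, and data are shown as means ± SEM.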

The subject of test [5] is excitatory DREADD hM3DGq in spinal Y1-INs. Nature of the test: chemogenetic activation of Y1-INs: conditioned place aversion. The test is classed as in vivo, mouse. Particulars: CNO 3 mg/kg i.p., uninjured mice, n = 10 to 11 mice/group.
In test [6] the test system is inhibitory DREADD hM4DGi in spinal Y1-INs. Nature of the test: chemogenetic inhibition of Y1-INs: conditioned place preference. The format is in vivo, mouse. Particulars: CNO 3 mg/kg i.p., SNI mice, n = 10 to 11 mice/group. The gist of the method: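 SNI Npy1rCre mice carried either intraspinal (left lumbar DH) Cre-dependent hM4DGi or control mCherry virus. After conditioning with CNO (3 mg/kg i.p.) paired to one chamber, time spent in the CNO-paired chamber was recorded. Groups were compared with an unpaired two-tailed Student's t test; data are means ± SEM.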

A further test deals with DREADD. The conditions noted are these: CNO 3 mg/kg; cited from earlier work.
Test [7] deals with excitatory DREADD hM3DGq in spinal Y1-INs. Nature of the test: chemogenetic activation of Y1-INs: spontaneous nocifensive behavior. The format is in vivo, mouse. The conditions noted are these: CNO 3 mg/kg i.p., n = 3 to 5 mice/group. The method in brief:
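Cre-dependent AAV8-hSyn-DIO-hM3DGq-mCitrine or mCherry control virus was injected into the left lumbar dorsal horn of uninjured Npy1rCre mice. CNO (3 mg/kg, i.p.) or saline was given, then behaviour was videotaped. Scored: nocifensive acts (lifting, flapping, shaking, licking, guarding) and itch-like acts (biting, scratching), each directed to the ipsilateral or contralateral hind limb. Three-way RM ANOVA, Holm-Sidak post hoc.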

Test [8] concerns inhibitory DREADD hM4DGi in spinal Y1-INs. Nature of the test: chemogenetic inhibition of Y1-INs: light touch-evoked pERK. The format is in vivo, mouse. Particulars: CNO 3 mg/kg i.p., SNI mice, n = 7 mice/group. The method in brief: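 Y1-INs in Npy1rCre mice were targeted by left lumbar (L3–L4) DH injection of AAV8-hSyn-DIO-hM4DGi. In SNI mice, CNO (3 mg/kg i.p.) was followed by light brushing of the lateral hindpaw. Ipsilateral lumbar DH sections were then immunostained for pERK and quantified in the superficial laminae. Groups were compared by unpaired two-tailed Student's t test; data are means ± SEM.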

The test system of test [9] is excitatory DREADD hM3DGq in spinal Y1-INs. Put plainly: chemogenetic activation of Y1-INs: mechanical. The format is in vivo, mouse. Particulars: CNO 3 mg/kg, uninjured mice, n = 8 mice/group. The gist of the method:
(§1)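 Npy1rCre mice were given an intraspinal injection of Cre-dependent AAV8-hSyn-DIO-hM3DGq-mCitrine into the left lumbar dorsal horn; controls received mCherry virus. Mice were uninjured. CNO 3 mg/kg was given i.p. before testing. Assays: von Frey filaments to the lateral hindpaw (mechanical); a 10 μL acetone droplet to the lateral hindpaw, scoring withdrawal (cold); 52.5 C hotplate (heat). Holm-Sidak post hoc tests.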

Test [10] shares this test system. Nature of the test: chemogenetic activation of Y1-INs: heat. The format is in vivo, mouse. The conditions noted are these: CNO 3 mg/kg, uninjured mice, n = 8 mice/group. The method in brief:
as §1

Test [11] has the same test system. Nature of the test: chemogenetic activation of Y1-INs: cold. The format is in vivo, mouse. The conditions noted are these: CNO 3 mg/kg, uninjured mice, n = 8 mice/group. The gist of the method: as §1
Test [12] concerns SNI mice (mechanical allodynia). Nature of the test: mechanical withdrawal threshold. Particulars: intrathecal coadministration of BIBO 3304 10.0 µg with [Leu^31, Pro^34]-NPY 10.0 µg; n = 4 to 11 mice/group. The test is classed as in vivo, mouse.
Test [13] deals with SNI mice (cold allodynia). Nature of the test: cold withdrawal duration. The test is classed as in vivo, mouse. Particulars: intrathecal coadministration of BIBO 3304 10.0 µg with [Leu^31, Pro^34]-NPY 10.0 µg; n = 4 to 11 mice/group.
The subject of test [14] is light touch-evoked pERK in ipsilateral dorsal horn neurons. Nature of the test: light touch-evoked pERK immunoreactivity in dorsal horn, SNI, intrathecal agents. The format is in vivo, mouse. Particulars: intrathecal coadministration of BIBO 3304 10.0 µg with [Leu^31, Pro^34]-NPY 10.0 µg; n = 4 to 6 mice/group.

Data on 4 compounds can be found in article PMC9674229 (Proceedings of the National Academy of Sciences of the …, 2022).

Consider `NCC1(CC(=O)O)CCCCC1` [gabapentin], for which, in test [1], the “frequency and amplitude of sEPSCs” value was “reducing both the frequency and amplitude of sEPSCs”.

Consider neuropeptide Y [NPY], for which the “behavioral and spinal molecular signs of hyperalgesia” value with Y1 receptors was “reduces the behavioral and spinal molecular signs of hyperalgesia”.

Turning to `C[N+]1([O-])CCN(C2=Nc3cc(Cl)ccc3Nc3ccccc32)CC1` [CNO, clozapine N-oxide], the SNI-induced cold hypersensitivity result in test [2] (post-SNI) is “abolished both mechanical and cold hypersensitivity”. Also, the “cold withdrawal thresholds before SNI” value in test [2] (pre-SNI) is recorded as “does not alter mechanical or cold withdrawal thresholds before SNI”. In [3], the “grooming-like behaviors (stereotypic episode activity count)” value was “increased grooming-like (stereotypic episode activity count) behaviors”, the “movement in open field” value is “continuous movement” and the “rest in open field” value is “lack of rest”. Further, the SNI-induced mechanical hypersensitivity entry in [4] (post-SNI) is “abolished both mechanical and cold hypersensitivity”. Besides, the “mechanical withdrawal thresholds before SNI” value in test [4] (pre-SNI) was “does not alter mechanical or cold withdrawal thresholds before SNI”. Further, the conditioned place aversion result in [5] is reported as “produced a robust CPA”. In test [6] (control virus (mCherry)), the “conditioned place preference (time in CNO-paired chamber)” value was “but not control virus (mCherry) spent more time in the CNO-paired chamber”. The “conditioned place preference (time in CNO-paired chamber)” value in test [6] (hM4DGi) was “spent more time in the CNO-paired chamber”. The “time to alter DREADD-dependent neuronal activity” value in the test with DREADD is reported as ≤ 15 min. Besides, in test [7] (control (mCherry) virus), the spontaneous nocifensive behaviors result is reported as “but not control (mCherry) virus”. Besides, in [7] (hM3DGq, uninjured mice), the “itch-like (biting or scratching) behaviors” value is given as “but not itch-like (biting or scratching) behaviors” and the “spontaneous nocifensive behaviors, contralateral hind limb” value is recorded as “but not contralateral, hind limb”. For the same compound, the “light touch-evoked pERK in the superficial DH” value in test [8] was “reduced light-touch evoked pERK in the superficial DH”. The “mechanical (vF) hypersensitivity” value in test [9] is reported as “hypersensitivity”. In addition, the “heat (52.5 C hotplate) hypersensitivity” value in [10] is given as “hypersensitivity”. In addition, in test [11], the “cold (acetone droplet withdrawal) hypersensitivity” value was “hypersensitivity”.

Consider `NC(=O)NCc1ccc(CNC(=O)[C@@H](CCCN=C(N)N)NC(=O)C(c2ccccc2)c2ccccc2)cc1` [BIBO 3304], for which, in [12], the “effect on Y1 agonist-induced mechanical anti-allodynia” value was “abolishes”. Also, the “effect on Y1 agonist-induced cold anti-allodynia” value in test [13] was “abolishes”. Further, in test [14], the “effect on Y1 agonist-induced reduction of light touch-evoked pERK” value is “this effect is abolished with coadministration of the Y1 antagonist”.
